Screens (PubChem)
The list is not random: actives were taken first. Their share in the collection is about 1.1%.
PMI activator – phosphomannose isomerase (human) activation; P34949; purified human PMI, coupled resazurin fluorescence, 20 min; stronger effect = higher value; 1 = vehicle control, 0 substrate-free wells; activation factor at 20 µM; hit rate 0.005% among 190,000;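 active = activation factor of 2 or more at 20 µM, relative to plate controls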
Target sequence (P34949 whole entry, looked up): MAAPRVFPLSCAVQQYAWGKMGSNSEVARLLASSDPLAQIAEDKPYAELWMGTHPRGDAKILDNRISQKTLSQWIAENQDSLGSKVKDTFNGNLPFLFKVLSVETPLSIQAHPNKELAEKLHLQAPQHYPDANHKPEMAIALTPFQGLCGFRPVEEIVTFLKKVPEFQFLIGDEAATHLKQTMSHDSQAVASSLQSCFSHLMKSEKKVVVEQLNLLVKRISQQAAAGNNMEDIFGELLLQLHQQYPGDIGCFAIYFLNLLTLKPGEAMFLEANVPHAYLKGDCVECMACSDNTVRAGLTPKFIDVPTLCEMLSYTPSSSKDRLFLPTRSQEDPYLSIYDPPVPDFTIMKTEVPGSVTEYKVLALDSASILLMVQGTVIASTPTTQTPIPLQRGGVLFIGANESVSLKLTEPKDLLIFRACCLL
Rad51 HR inh – Rad51 (human) homologous recombination inhibition; Q06609; hRad51 DNA strand exchange, fluorescence dequenching; inhibition, % at 10 µM; hit rate 0.085% among 200,000;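 active = inhibition above 40% at the single screening dose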;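 note: 0% = DMSO control wells and 100% = blanks with heterologous ssDNA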
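Test system – preformed human Rad51 ssDNA filaments · Reagent – Donor/quencher-labelled 47-bp dsDNA substrate · Incubation – 37 °C 15-min filament assembly, 30-min compound preincubation, 15-min exchange · Signal – FRET fluorescence dequenching, excitation 485 nm, emission 520 nm · Read-out – percent inhibition from fluorescence, normalised to plate control and blank means · Benchmarks – plate control and blank wells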
PMI act hi M6P – increases human PMI activity with near-saturating mannose 6-phosphate; P34949; coupled PMI enzyme assay, resazurin fluorescence, 20 min; stronger effect = higher value; 1 = untreated enzyme, 0 = substrate-free blank; activation factor at 20 µM; hit rate 0.34% among 190,000; AID 1216;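 active = activation factor of 2 or more at 20 µM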
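Test system: human PMI in coupled enzyme assay; Input: PMI at 15 ng/mL final; Medium: HEPES buffer, pH 7.4; Schedule: 20 min incubation at room temperature; Technique: resorufin fluorescence at Ex 544/Em 590 nm; Compound: 20 µM single dose; Probe or stimulus: Near-saturating mannose-6-phosphate, 1.0 mM.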
m-calpain inh – blocks pig calpain II enzyme activity. purified calpain II, fluorogenic peptide substrate, 30 min. inhibition, % at 16 µM. hit rate 0.37% among 220,000. AID 1236;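 active = inhibition above about 50%, limit read from the data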
Efa HMGR inh – blocks class II HMG-CoA reductase of Enterococcus faecalis. purified E. faecalis HMGR, NADPH absorbance 340 nm kinetic. inhibition, % at 10 µM. hit rate 0.41% among 190,000. AID 1066;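 active = inhibition above a set limit, the median over all tested compounds plus 3 SD, cut at about 9.5% in these data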;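 note: enzyme runs in reverse so mevalonate oxidation gives rising NADPH absorbance; 0% = complete reaction with DMSO and 100% = background rate lacking mevalonate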
The depositor's hits bear a star; . = no result shown.

SMILES	PMI activator	Rad51 HR inh	PMI act hi M6P	m-calpain inh	Efa HMGR inh
Cc1[nH]c2ccccc2c1CCN(Cc1cccnc1)C(=S)Nc1cccc(F)c1	1	8.5	0.9	60.7*	5.8
O=C(Nc1nccs1)c1cncc(Br)c1	1	-6.7	0.9	13.1	-7.4
Cc1noc(C)c1COC(=O)/C=C/c1ccccc1Cl	1	10.0	0.9	32.9	-5.0
CC(C)Nc1nnc(Sc2ccc(Cl)cc2[N+](=O)[O-])s1	0.8	-0.1	0.9	71.4*	-1.6
Cc1c(NC(=O)CN2C(=O)NC(C)(c3ccccc3)C2=O)c(=O)n(-c2ccccc2)n1C (stereo not given)	1	.	1.1	15.5	0.5
CCOC(=O)c1c(N)sc(C(=O)OCCOC)c1C	0.5	-3.8	0.8	19.7	12.7*
CCc1ccc(NC(=O)CSc2nc(NS(=O)(=O)c3ccccc3)cc(=O)[nH]2)cc1	.	-0.5	.	-30.4	10.2*
CC(=O)c1cccc(NC(=O)C(=O)c2cn(CC(=O)N3CCCCC3)c3ccccc23)c1	1.2	15.7	1.2	-14.3	-3.6
COc1ccc(NC(=O)N/C=C/c2ccco2)cc1	1.8	-10.7	2.2*	-34.5	-4.0
C(/C=C/c1ccccc1)=N/N1CCN(c2ccccc2)CC1	0.9	-5.0	0.9	-21.6	-0.4
CCOC(=O)c1sc(N)c(C(=O)OCC)c1C	.	.	.	-5.8	.
O=C(NCC1CCCO1)C(c1cccs1)N(Cc1cccs1)C(=O)Cn1nnc(-c2cccs2)n1 (stereo not given)	0.9	1.0	0.9	-8.2	16.4*
CC(=O)c1ccc2noc(-c3ccc(F)cc3)c2c1	1.7	-22.4	2.1*	-126.7	2.8
CC1CC(C)(C)CC2(C1)NC(=S)N(c1ccccc1)N2 (stereo not given)	1.7	11.6	2*	-7.8	-2.2
COc1ccc(C)cc1NC(=O)C(Sc1nnnn1C)c1ccccc1 (stereo not given)	0.9	-11.4	0.9	-1.6	14.6*
CC1=NN(C(=O)COc2ccccc2)C(O)(c2cccnc2)C1 (stereo not given)	1.1	15.8	1.1	-17.8	-1.7
Cc1ccccc1C(=NCCCN(C)C)c1ccccc1C	1	-3.7	1	12.9	-5.8
CCn1c(O)c(N=NC(=S)NCC2CCCO2)c2ccccc21 (stereo not given)	1	0.0	1	2.1	-0.2
CC(C)(C)N/N=C/c1c(O)n(-c2ccc(Cl)cn2)c(=O)c2ccccc12	1.9	2.5	2.5*	-11.6	-1.0
Cc1ccc(C)c(N2CCN(C(c3ccncc3)c3nnnn3Cc3ccccc3)CC2)c1 (stereo not given)	1	-1.8	2.2*	6.9	-2.4
COC(=O)N1CCCc2cc(C)ccc21	1	-3.2	0.9	-41.7	11.3*
CC(C)(C)[C@H]1C=C(C(=O)O)O[C@@H](OCc2ccc(CO)cc2)C1	.	3.8	.	.	.
CSCSC1=C(C#N)C(c2ccc(Cl)cc2)C(C(C)=O)=C(C)N1 (stereo not given)	1.5	-3.5	2.1*	16.9	-2.5
COc1ccc(Cn2c(=O)c3c(nc(NCCO)n3C)n(C)c2=O)cc1	0.9	0.4	0.9	17.5	1.9
O=c1c(C(c2ccccc2)c2c(O)sc3ccccc3c2=O)c(O)sc2ccccc12	1	-0.4	0.9	51.5*	-1.2
SMILES	PMI activator	Rad51 HR inh	PMI act hi M6P	m-calpain inh	Efa HMGR inh
O=C(CCC1CCCCC1)Nc1ccc(C(=O)c2ccncc2)cc1	1	-2.8	0.9	51.4*	-1.6
Cc1ccc2c(c1)CCCN2C(=O)c1ccoc1C	0.9	.	1	-9.5	-5.1
CC(C)CC(c1nnnn1Cc1ccc2c(c1)OCO2)N1CCC(C(N)=O)CC1 (stereo not given)	0.9	0.5	1	-22.8	-3.3
O=C(Nc1cccnc1)c1ccc(COc2cc(Cl)ccc2Cl)o1	0.9	5.6	0.9	7.9	-9.1
CCOc1ccc(/C=C/C(=O)c2cc(Br)ccc(=O)c2O)cc1	1.6	-12.6	2*	-47.4	-0.5
COc1ccc(NC(=O)/C(=C/c2ccc3c(c2)OCO3)NC(C)=O)cc1	0.9	-13.4	0.9	26.8	4.2
CCOc1cc(/C=N/NC(=O)c2ccncc2)cc(Cl)c1OS(C)(=O)=O	1	4.4	1	16.1	0.6
